Results published in ChEMBL document CHEMBL3856206, “Nitroimidazole carboxamides as antiparasitic agents targeting Giardia lamblia, Entamoeba histolytica and Trichomonas vaginalis” (Eur J Med Chem, 2016).
Calls of active or inactive are those of the source. The calls are words filed in the database; no cut-off is given here.

Columns and labels:
[1] = Selectivity index, ratio of CC50 for human HepG2 cells to EC50 for metronidazole sensitive Giardia lamblia WB trophozoites
[2] = Selectivity index, ratio of CC50 for HEK293 cells to EC50 for metronidazole sensitive Giardia lamblia WB trophozoites
[3] = Metabolic stability in human liver microsomes assessed as compound remaining at 5 uM after 2 hrs in presence of NADPH by LC/MS/MS analysis; type: ADME; conditions: read-out: Stability
Entamoeba histolytica [4] = test: Potency index, ratio of metronidazole EC50 to compound EC50 for metronidazole sensitive Entamoeba histolytica HM-1:IMSS trophozoites; type: functional
Giardia intestinalis [5] = test: Potency index, ratio of metronidazole EC50 to compound EC50 for metronidazole resistant Giardia lamblia 713M3 trophozoites; type: functional, Giardia duodenalis
Giardia intestinalis [6] = test: Potency index, ratio of metronidazole EC50 to compound EC50 for metronidazole sensitive Giardia lamblia WB trophozoites; type: functional, Giardia duodenalis
Entamoeba histolytica [7] = test: Antiparasitic activity against metronidazole sensitive Entamoeba histolytica HM-1:IMSS trophozoites after 24 to 48 hrs under anaerobic conditions by Celltiter-Glo assay; type: functional
Procedure, shortened: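 Axenic log-phase trophozoites in TYI-S-33 with penicillin and streptomycin, 5000 parasites per well. Tested over a final 8-point three-fold series, 0.01–25 μM. Incubated 24–48 h at 37 °C in anaerobe gas pouches. Viable cells measured by ATP bioluminescence (CellTiter-Glo) in triplicate to give EC50.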

[8] = Antiparasitic activity against metronidazole sensitive Clostridium difficile 630 ATCC BAA-1382 after 24 hrs by broth microdilution method; type: functional, Clostridioides difficile 630; conditions: Clostridioides difficile, ATCC BAA-1382, 24 h
Procedure, shortened: (§1)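 C. difficile 630 and NAP1/027 grown anaerobically overnight in BHIS at 37 °C, diluted 40-fold, grown ~4.5 h to mid-log (OD600 0.4–0.6). Final inoculum 5 × 10^5 CFU/mL in BHIS against two-fold dilutions, 64 to 0.03 μg/mL, 3% maximum DMSO, in pre-reduced plates (5% H2, 10% CO2, 85% N2). Incubated 24 h at 37 °C. MIC is the lowest concentration without visible growth. Median of replicates reported.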

Clostridioides difficile = test: Antiparasitic activity against Clostridium difficile NAP1/027 ATCC BAA-1803 after 24 hrs by broth microdilution method; type: functional; conditions: NAP1/027 ATCC BAA-1803, 24 h; procedure, shortened: as §1
[9] = Cytotoxicity against HEK293 cells assessed as cell growth inhibition after 24 hrs by resazurin assay; type: toxicity, cell-based; conditions: human
Procedure, shortened: (§2)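 HEK293 (3000/well) and HepG2 (5000/well) cells cultured 24 h in DMEM with 10% FBS at 37 °C, 5% CO2. Compound dilution series added, top concentration 100 μM, 0.5% final DMSO, for 24 h. Then 5 μM resazurin added for 2 h at 37 °C. 1% Triton X-100 served as the lysis control.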

[10] = Cytotoxicity against human HepG2 cells assessed as cell growth inhibition after 24 hrs by resazurin assay; type: toxicity, cell-based; procedure, shortened: as §2
[11] = Protein binding in human plasma at 5 uM after 30 min by ultrafiltration method; type: ADME, cell-free; conditions: 0.5 h
Giardia intestinalis [12] = test: Antiparasitic activity against metronidazole sensitive Giardia lamblia WB trophozoites assessed as morphological alterations at 3 times EC50 after 48 hrs under anaerobic conditions by phase contrast microscopic analysis; type: functional; conditions: Giardia duodenalis

Compound | Ratio CC50/EC50 [1] | Ratio CC50/EC50 [2] | also measured
CN(C)C(=O)c1ncc([N+](=O)[O-])n1C | >42 | >42 | 
O=C(NCc1ccc(OC(F)(F)F)cc1)c1ncc([N+](=O)[O-])[nH]1 |  | >500 | 
O=C(c1ncc([N+](=O)[O-])[nH]1)N1CCOCC1 | >11 | >11 | remaining at 2 h, 5 µM [3]: 100%
CNC(=O)c1nc([N+](=O)[O-])cn1Cc1ccc(OC(F)(F)F)cc1 | >29 | >29 | 
CN(C)C(=O)c1ncc([N+](=O)[O-])[nH]1 | >12 | >12 | Ratio EC50 (Entamoeba histolytica [4]): 2 - 3
NC(=O)c1nc([N+](=O)[O-])cn1Cc1cccc(OC(F)(F)F)c1 | >12 | >12 | 
O=C(NCc1ccccn1)c1ncc([N+](=O)[O-])[nH]1 | >14 | >14 | 
NC(=O)c1nc([N+](=O)[O-])cn1Cc1ccccn1 | >3.7 | >3.7 | 
Cn1c([N+](=O)[O-])cnc1C(=O)NC1CC1 | >29 | >29 | 
Cc1ncc([N+](=O)[O-])n1CCO [METRONIDAZOLE] |  |  | remaining at 2 h, 5 µM [3]: 100%
O=C(NCc1cccc(OC(F)(F)F)c1)c1ncc([N+](=O)[O-])[nH]1 | >500 | >500 | 
CNC(=O)c1ncc([N+](=O)[O-])[nH]1 | >10 | >10 | 
CC(NC(=O)c1ncc([N+](=O)[O-])n1C)c1ccc(F)cc1 (stereo unspecified) | >34 | >34 | Ratio EC50 (Giardia intestinalis [5]): 3 - 12
Cn1c([N+](=O)[O-])cnc1C(=O)NC1CCCCC1 | >20 | >20 | Ratio EC50 (Giardia intestinalis [5]): 3 - 12
Cn1c([N+](=O)[O-])cnc1C(=O)NCc1ccccn1 | >63 | >63 | Ratio EC50 (Giardia intestinalis [6]): 4; Ratio EC50 (Giardia intestinalis [5]): 3 - 12
O=C(c1ncc([N+](=O)[O-])[nH]1)N1CCCC1 | >29 | >29 | 

Compound | Ratio CC50/EC50 [1] | Ratio CC50/EC50 [2] | also measured
CN(C)C(=O)c1nc([N+](=O)[O-])cn1Cc1ccc(OC(F)(F)F)cc1 | >37 | >37 | 
Cn1c([N+](=O)[O-])cnc1C(=O)N1CCCC1 | >34 | >34 | Ratio EC50 (Giardia intestinalis [5]): 3 - 12
Cc1ccc(CCNC(=O)c2ncc([N+](=O)[O-])[nH]2)cc1 | >1000 | >1000 | Ratio EC50 (Entamoeba histolytica [4]): 2 - 3
CCOC(=O)c1nc([N+](=O)[O-])cn1Cc1ccc(OC(F)(F)F)cc1 | >17 | >17 | 
NC(=O)c1nc([N+](=O)[O-])cn1CC1CC1 |  |  | EC50 (Entamoeba histolytica [7]; read-out: EC50): > 50 µM; EC50 (Entamoeba histolytica [7]; read-out: pEC50 (converted)): > 50.1 µM; MIC [8]: > 64 µg/mL; MIC (Clostridioides difficile): > 64 µg/mL; CC50 at 24 h [9]: > 100 µM; CC50 at 24 h [10]: > 100 µM
O=C(NO)c1nc([N+](=O)[O-])cn1Cc1ccc(OC(F)(F)F)cc1 | >20 |  | 
O=C(NC1CC1)c1ncc([N+](=O)[O-])[nH]1 | >20 | >20 | 
NNC(=O)c1nc([N+](=O)[O-])cn1Cc1ccc(OC(F)(F)F)cc1 | >13 | >13 | 
CN(CCO)C(=O)c1ncc([N+](=O)[O-])[nH]1 | >4 | >4 | 
Cn1c([N+](=O)[O-])cnc1C(=O)N1CCOCC1 | >63 | >63 | remaining at 2 h, 5 µM [3]: 97%; Ratio EC50 (Giardia intestinalis [6]): 4
Cn1c([N+](=O)[O-])cnc1C(=O)NCc1ccc(F)cc1 | >29 | >29 | remaining at 2 h, 5 µM [3]: 88%
Cc1ccc(CCNC(=O)c2ncc([N+](=O)[O-])n2C)cc1 | >36 | >36 | 
O=C(NCc1ccc(F)cc1)c1ncc([N+](=O)[O-])[nH]1 | >250 | >250 | remaining at 2 h, 5 µM [3]: 94%; PPB [11]: > 99%; Activity (Giardia intestinalis [12]): Active
O=C(NC1CCCCC1)c1ncc([N+](=O)[O-])[nH]1 | >167 | >167 | Ratio EC50 (Entamoeba histolytica [4]): 2 - 3
CC(NC(=O)c1ncc([N+](=O)[O-])[nH]1)c1ccc(F)cc1 (stereo unspecified) | >250 | >250 | Ratio EC50 (Entamoeba histolytica [4]): 2 - 3
NC(=O)c1nc([N+](=O)[O-])cn1Cc1ccc(OC(F)(F)F)cc1 | >22 | >22 | 
